Source: PubChem
HSV replic up: increases HSV replication in cells; hit rate 0.005% among 220,000; HSV replication augmentation in cells, fold increase; maximum fold increase; AID 1956; in the data active = maximum fold increase above about 1.5; tested in PC3 cells
Insulin prom inh: TRM-6 insulin promoter activity inhibition; inhibition, % at 2 µM; TRM-6 cells (human fetal islet line), insulin promoter-eGFP reporter, imaging; reporter expression induced with tamoxifen; hit rate 0.9% among 130,000;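 active = inhibition above the mean plus 3 SD, with well images judged a real hit on visual review, cut at about 60% in these data, passing the limit was not always enough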
ROMK mod: human ROMK K+ channel modulation, primary screen; AID 1918; hit rate 2% among 130,000; P48048; B-score at 10 µM; Tet-inducible ROMK, thallium flux fluorescence; actives lie on both sides;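 active = signal ratio slope over the read window, or its plate-corrected B-score, at least 3 SD from the plate mean, either direction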;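 note: B-score of the F/F0 ratio slope over 7 to 12 s after thallium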
Target sequence (P48048 whole entry, looked up): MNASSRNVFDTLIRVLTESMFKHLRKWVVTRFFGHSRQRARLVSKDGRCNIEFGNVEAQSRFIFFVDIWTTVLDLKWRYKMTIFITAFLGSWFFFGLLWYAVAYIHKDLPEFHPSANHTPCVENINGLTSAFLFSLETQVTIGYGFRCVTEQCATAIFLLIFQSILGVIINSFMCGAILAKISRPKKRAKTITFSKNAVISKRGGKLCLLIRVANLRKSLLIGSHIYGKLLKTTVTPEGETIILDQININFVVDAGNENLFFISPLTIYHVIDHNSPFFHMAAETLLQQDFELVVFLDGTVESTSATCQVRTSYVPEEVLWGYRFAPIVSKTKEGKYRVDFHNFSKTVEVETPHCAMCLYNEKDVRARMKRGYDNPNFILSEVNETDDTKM
MT stabilizer: microtubule stabilization, imaging screen; HeLa tubulin immunostaining HCS, 24 h; share of cells brighter than vehicle mean+2SD; % tubulin-high responders, % at 10 µM; hit rate 0.83% among 200,000; AID 2205;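 active = plate Z-score above 3 for both tubulin-high and condensed-nucleus cell shares, with cell loss under 80%, at 10 µM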;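 note: anti alpha tubulin signal scored within the nucleus-defined area of each cell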
bCat nuc transl: alters nuclear translocation of beta-catenin in HeLa cells; immunofluorescence imaging; nuclear translocation activity, % at 5 µM; hit rate 0.3% among 190,000; AID 1665;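 active = nuclear translocation activity above 50% at 5 µM, with a well cell count of 50 or more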;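 note: per-cell ratio of nuclear to cytoplasmic median beta-catenin stain intensity; plate controls were DMSO negative control for no effect and GSK-3 inhibitor IX positive control for full effect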
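System: HeLa cells, endogenous beta-catenin; compound dosing: 5 µM primary single dose, 0.1% DMSO, 0.02–20 µM confirmation series; incubation: 24 h compound exposure at 37°C, 5% CO2; signal: beta-catenin immunofluorescence imaging with DAPI; evaluation: % activation, nuclear-to-cytoplasmic median beta-catenin signal ratio per cell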
* = called active by the depositor. Compounds with a hit are over-represented: about 2.4% of the library has one in this group of screens.

CCc1nc(N2CCN(Cc3ccc4c(c3)OCO4)CC2)c2oc3ccccc3c2n1 was read as HSV replic up inactive, Insulin prom inh 29, MT stabilizer 48* and bCat nuc transl 116*.
`Fc1cccc(F)c1-n1c(CN2CCCCC2)csc1=S` gave HSV replic up inactive, ROMK mod 0.18, MT stabilizer 16* and bCat nuc transl -2.
For COc1cccc(-c2noc(-c3ccoc3C)n2)c1 the results were HSV replic up inactive, ROMK mod 0.0057, MT stabilizer 3 and bCat nuc transl -1.
Screening CN(C)CCNC(=O)/C=C/c1cn(-c2ccccc2)nc1-c1cc2ccccc2oc1=O returned HSV replic up inactive, Insulin prom inh -57, MT stabilizer 4 and bCat nuc transl 1.
For Cc1onc(-c2ccccc2)c1C(=O)Nc1sc2c(c1C#N)CCC2 the results were HSV replic up inactive, MT stabilizer 20* and bCat nuc transl 1.
For Cc1cnc(C(=O)Nc2ccc(N3CCN(C(=O)OC(C)(C)C)CC3)cc2)cn1 the results were HSV replic up inactive, Insulin prom inh -7, MT stabilizer 39* and bCat nuc transl 68*.
Screening Cc1ccc(C)c(N2CCN(Cc3nnnn3C3CCCCC3)CC2)c1 returned HSV replic up inactive, Insulin prom inh 19, MT stabilizer 2 and bCat nuc transl -1.
CCCc1cc(NCCCCO)n2c(nc3ccccc32)c1C#N was read as HSV replic up inactive, Insulin prom inh 79*, ROMK mod -0.26, MT stabilizer 5 and bCat nuc transl -4.
`CC(C)C1C(C#N)=C(N)Oc2n[nH]c(-c3ccc4ccccc4c3)c21` (stereo unspecified) gave HSV replic up inactive, Insulin prom inh -10, ROMK mod 0.32, MT stabilizer 32* and bCat nuc transl -7.
Cc1nn2cc(-c3cccc(Cl)c3)cnc2c1Br was read as HSV replic up inactive, Insulin prom inh -5, ROMK mod 1.9, MT stabilizer 16* and bCat nuc transl 1.
`CC(C)(C)C1CCC(=NNC(=O)C(=O)NCc2ccco2)CC1` (stereo unspecified) gave HSV replic up inactive, ROMK mod 0.42, MT stabilizer 2 and bCat nuc transl 2.
CCOC(=O)c1c(C)c(C(=O)N2CCN(c3ccc(F)cc3)CC2)c(C)n1C was read as HSV replic up inactive, Insulin prom inh 15, ROMK mod 0.45, MT stabilizer 6 and bCat nuc transl 0.
`CCCC(=O)NC(c1cccs1)c1cc([N+](=O)[O-])c2cccnc2c1O` (stereo unspecified) gave HSV replic up inactive, Insulin prom inh 21, ROMK mod -0.59 and MT stabilizer 1.
For Cc1ccc2nc(N3CCN(Cc4nnnn4C4CCCC4)CC3)c(C#N)cc2c1 the results were HSV replic up inactive, Insulin prom inh 100*, MT stabilizer 3 and bCat nuc transl 1.
Screening Cc1ccsc1/C=N/NC(=O)Cc1cccn1C returned HSV replic up inactive, Insulin prom inh 14, ROMK mod -0.79, MT stabilizer 4 and bCat nuc transl 0.
CCCC1=NN(C(=O)Cc2ccc(OC)cc2)C(O)(C(F)(F)F)C1 (stereo unspecified) was read as HSV replic up inactive, MT stabilizer 4 and bCat nuc transl 0.
O=C(Cc1cccs1)N/N=C/C(Br)=C/c1ccccc1 was read as HSV replic up inactive, MT stabilizer 4 and bCat nuc transl 0.
Screening COc1ccc(Cn2nnnc2C(c2cccs2)N2CCOCC2)cc1 (stereo unspecified) returned HSV replic up inactive, Insulin prom inh 100*, MT stabilizer 2 and bCat nuc transl 1.
COc1cc(/C=C2\SC(c3ccc(C)cc3)=NC2=O)cc(OC)c1OC was read as HSV replic up inactive, MT stabilizer 6 and bCat nuc transl 0.
For NC(=O)CC(NC(=O)Cc1ccc(Br)cc1)c1ccc(NCc2ccc(F)cc2)c([N+](=O)[O-])c1 (stereo unspecified) the results were HSV replic up inactive and bCat nuc transl -1.
CN(c1ccccc1)S(=O)(=O)c1ccc(Cl)c(C(=O)Nc2ccc(-c3nc4ccccc4[nH]3)cc2)c1 was read as HSV replic up inactive, Insulin prom inh 15, MT stabilizer 17* and bCat nuc transl -1.
`O=C(/C=C/c1ccco1)Nc1nnc(-c2ccco2)s1` gave HSV replic up inactive, ROMK mod 2, MT stabilizer 8.2* and bCat nuc transl 12.
O=C(NC(=S)Nc1cc(-c2nc3ccccc3[nH]2)ccc1Cl)c1ccc2c(c1)OCO2 was read as HSV replic up inactive, MT stabilizer 14* and bCat nuc transl 5.
Screening O=C(Nc1nnc(-c2ccccc2)o1)c1cc(Cl)sc1Cl returned HSV replic up inactive, Insulin prom inh 4, ROMK mod 2.3*, MT stabilizer 2 and bCat nuc transl 1.
Screening COC(=O)c1ccc2c(c1)C(C)(C)C(/C=C/c1ccccc1O)=[N+]2C returned HSV replic up inactive, Insulin prom inh -20, MT stabilizer 53* and bCat nuc transl 1.
COc1ccc(C2C=C(c3ccc(C)c(C)c3)Nc3ncnn32)c(OC)c1OC (stereo unspecified) was read as HSV replic up inactive and MT stabilizer 23*.
For COc1ccc(-c2nc3ccccc3c(=O)n2NC(=O)c2cccnc2Cl)cc1OC the results were HSV replic up inactive, Insulin prom inh 17, ROMK mod 0.55, MT stabilizer 1 and bCat nuc transl -2.
`COc1ccc(-n2c(C)nc(=O)c(-c3ccccc3)c2C)cc1` gave HSV replic up inactive, Insulin prom inh 38, MT stabilizer 4 and bCat nuc transl -2.
C=CS(=O)(=O)c1sc(Cl)c(N2CCOCC2)c1[N+](=O)[O-] was read as HSV replic up inactive, ROMK mod -8.6*, MT stabilizer 2 and bCat nuc transl 0.
Cc1cc(C)cc(OCc2ccc(C(=O)NN)o2)c1 was read as HSV replic up inactive and bCat nuc transl 2.
For Cc1ccc(NC(=O)CNc2cccc(C)c2C)c(C)c1 the results were Insulin prom inh 67, ROMK mod -1.3, MT stabilizer 3 and bCat nuc transl 0.
`Cc1ccc(NCc2ccc(O)c3ncccc23)cc1C` gave HSV replic up inactive, Insulin prom inh 79*, MT stabilizer 2 and bCat nuc transl 0.
O=C1N/C(=N\N=C\c2cccs2)SC1Cc1ccc(Cl)cc1Cl (stereo unspecified) was read as HSV replic up inactive, MT stabilizer 12 and bCat nuc transl 5.
`CCCCOC(=O)n1c(SCC(=O)N(CC)CC)nc2ccccc21` gave HSV replic up inactive, Insulin prom inh -195 and MT stabilizer 3.
`O=C(NCc1ccco1)c1cc2ccc(O)cc2oc1=O` gave HSV replic up inactive, Insulin prom inh 92*, MT stabilizer 9 and bCat nuc transl 0.
